For four molecules, Activity results are on record in ChEMBL document CHEMBL2311390, “Synthesis and preliminary evaluation of pharmacological properties of some piperazine derivatives of xanthone” (Bioorg Med Chem, 2013).

Data set [1] has as its system Rattus norvegicus. In words: Hypotensive activity in normotensive Wistar rat assessed as reduction of systolic blood pressure at 0.31 mg/kg, iv after 5 mins. The format is functional, Artery. The method in brief: (§1)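 Male normotensive Wistar rats (170–350 g) anaesthetised with thiopental 75 mg/kg ip; right carotid artery cannulated with heparinised saline-filled polyethylene tubing for pressure recording. After a 5 min stabilisation, compound given into the caudal vein at 1 mL/kg. Systolic pressure is recorded at 0, 5, 10, 20, 30 and 60 min, and the data are reported as mean ± SEM of five to six animals, with one-way ANOVA.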

The subject of data set [2] is Rattus norvegicus. In words: Hypotensive activity in normotensive Wistar rat assessed as reduction of systolic blood pressure at 0.625 mg/kg, iv after 10 mins. The format is functional, Artery. The method in brief: as §1
In data set [3] the test system is Rattus norvegicus. In words: Hypotensive activity in normotensive Wistar rat assessed as reduction of systolic blood pressure at 0.16 mg/kg, iv after 30 mins. The format is functional, Artery. The method in brief: as §1
Data set [4] concerns Rattus norvegicus. In words: Hypotensive activity in normotensive Wistar rat assessed as reduction of systolic blood pressure at 0.16 mg/kg, iv after 60 mins. Type of data set: functional, Artery. The method in brief: as §1
Data set [5] concerns Rattus norvegicus. Kind of data set: Hypotensive activity in normotensive Wistar rat assessed as reduction of systolic blood pressure at 0.31 mg/kg, iv after 10 mins. Type of data set: functional, Artery. The method in brief:
as §1

Data set [6] concerns Rattus norvegicus. In words: Hypotensive activity in normotensive Wistar rat assessed as reduction of diastolic blood pressure at 0.31 mg/kg, iv after 5 mins. Type of data set: functional, Artery. The method in brief: (§2)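 Male normotensive Wistar rats were anaesthetised with thiopental 75 mg/kg ip. The right carotid artery was cannulated with heparinised saline for pressure recording. After 5 min of stabilisation, compound was injected into the tail vein at 1 mL/kg. Systolic and diastolic pressure were followed up to 60 min. Data are means ± SEM of 5–6 rats, analysed by one-way ANOVA.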

For data set [7], the system named is Rattus norvegicus. In words: Hypotensive activity in normotensive Wistar rat assessed as reduction of diastolic blood pressure at 0.16 mg/kg, iv after 5 mins. Type of data set: functional, Artery. The method in brief:
as §2

The subject of data set [8] is Rattus norvegicus. In words: Hypotensive activity in normotensive Wistar rat assessed as reduction of systolic blood pressure at 0.31 mg/kg, iv after 20 mins. Type of data set: functional, Artery. The method in brief:
as §1

Data set [9] has as its system Rattus norvegicus. In words: Hypotensive activity in normotensive Wistar rat assessed as reduction of diastolic blood pressure at 0.16 mg/kg, iv after 10 mins. Type of data set: functional, Artery. The method in brief:
as §2

In data set [10] the test system is Rattus norvegicus. In words: Hypotensive activity in normotensive Wistar rat assessed as reduction of diastolic blood pressure at 0.625 mg/kg, iv after 30 mins. Type of data set: functional, Artery. The method in brief: as §2
In data set [11] the test system is Rattus norvegicus. In words: Hypotensive activity in normotensive Wistar rat assessed as reduction of diastolic blood pressure at 0.625 mg/kg, iv after 20 mins. Type of data set: functional, Artery. The method in brief: as §2
Data set [12] deals with Rattus norvegicus. In words: Hypotensive activity in normotensive Wistar rat assessed as reduction of diastolic blood pressure at 0.625 mg/kg, iv after 60 mins. The format is functional, Artery. The method in brief:
as §2

In data set [13] the test system is Rattus norvegicus. Kind of data set: Hypotensive activity in normotensive Wistar rat assessed as reduction of diastolic blood pressure at 0.625 mg/kg, iv after 10 mins. Type of data set: functional, Artery. The method in brief:
as §2

Data set [14] relates to Rattus norvegicus. In words: Hypotensive activity in normotensive Wistar rat assessed as reduction of systolic blood pressure at 0.625 mg/kg, iv after 20 mins. The format is functional, Artery. The method in brief: as §1
Data set [15] relates to Rattus norvegicus. In words: Hypotensive activity in normotensive Wistar rat assessed as reduction of systolic blood pressure at 0.625 mg/kg, iv after 5 mins. The format is functional, Artery. The method in brief: as §1
The test system of data set [16] is Rattus norvegicus. Kind of data set: Hypotensive activity in normotensive Wistar rat assessed as reduction of systolic blood pressure at 0.625 mg/kg, iv after 30 mins. The format is functional, Artery. The method in brief:
as §1

The subject of data set [17] is Rattus norvegicus. In words: Hypotensive activity in normotensive Wistar rat assessed as reduction of systolic blood pressure at 0.31 mg/kg, iv after 60 mins. Type of data set: functional, Artery. The method in brief:
as §1

In data set [18] the test system is Rattus norvegicus. In words: Cardiotoxicity in Wistar rat assessed as QRS interval at 5 mg/kg, iv after 10 mins by ECG analysis. The format is toxicity, organism-based. Details: dose 5 mg/kg, route intravenous. To be noted: in vivo.
Data set [19] concerns Rattus norvegicus. Kind of data set: Cardiotoxicity in Wistar rat assessed as QRS interval at 5 mg/kg, iv after 15 mins by ECG analysis. The format is toxicity, organism-based. Further details: dose 5 mg/kg, route intravenous. To be noted: in vivo, 0.25 h. The method in brief: (§3)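 Male normotensive Wistar rats, 170–350 g, six per group. Compound given iv at a constant volume of 1 mL/kg. ECG was recorded just before dosing and at 1, 5 and 15 min after. PQ, QRS and QT intervals and heart rate were read from the trace. Groups were compared by one-way ANOVA.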

Data set [20] has as its system Rattus norvegicus. In words: Cardiotoxicity in Wistar rat assessed as PQ interval at 5 mg/kg, iv after 10 mins by ECG analysis. Type of data set: toxicity, organism-based. Further details: dose 5 mg/kg, route intravenous. To be noted: in vivo.
Data set [21] concerns Rattus norvegicus. In words: Cardiotoxicity in Wistar rat assessed as QT interval at 5 mg/kg, iv after 15 mins by ECG analysis. The format is toxicity, organism-based. Further details: dose 5 mg/kg, route intravenous. To be noted: in vivo, 0.25 h. The method in brief: as §3
In data set [22] the test system is Rattus norvegicus. Kind of data set: Cardiotoxicity in Wistar rat assessed as PQ interval at 5 mg/kg, iv after 5 mins by ECG analysis. Details: dose 5 mg/kg, route intravenous. To be noted: in vivo. The format is toxicity, organism-based. The method in brief: as §3
Data set [23] concerns Rattus norvegicus. In words: Cardiotoxicity in Wistar rat assessed as PQ interval at 5 mg/kg, iv after 15 mins by ECG analysis. Type of data set: toxicity, organism-based. Details: dose 5 mg/kg, route intravenous. To be noted: in vivo, 0.25 h. The method in brief: as §3
In data set [24] the test system is Rattus norvegicus. Kind of data set: Cardiotoxicity in Wistar rat assessed as hear beats per min at 5 mg/kg, iv after 10 mins by ECG analysis. Further details: dose 5 mg/kg, route intravenous. To be noted: in vivo. Type of data set: toxicity, organism-based.
Data set [25] deals with Rattus norvegicus. In words: Cardiotoxicity in Wistar rat assessed as QT interval at 5 mg/kg, iv after 5 mins by ECG analysis. The format is toxicity, organism-based. Further details: dose 5 mg/kg, route intravenous. To be noted: in vivo. The method in brief: as §3
Data set [26] deals with Rattus norvegicus. Kind of data set: Cardiotoxicity in Wistar rat assessed as QRS interval at 10 mg/kg, iv after 5 mins by ECG analysis. To be noted: in vivo. Type of data set: toxicity, organism-based. Further details: dose 10 mg/kg, route intravenous. The method in brief: as §3
Data set [27] relates to Rattus norvegicus. In words: Cardiotoxicity in Wistar rat assessed as QT interval at 10 mg/kg, iv after 10 mins by ECG analysis. The format is toxicity, organism-based. Further details: dose 10 mg/kg, route intravenous. To be noted: in vivo.
Data set [28] relates to Rattus norvegicus. Kind of data set: Cardiotoxicity in Wistar rat assessed as QT interval at 10 mg/kg, iv after 5 mins by ECG analysis. The format is toxicity, organism-based. Further details: dose 10 mg/kg, route intravenous. To be noted: in vivo. The method in brief: as §3
Data set [29] has as its system Rattus norvegicus. In words: Cardiotoxicity in Wistar rat assessed as QRS interval at 10 mg/kg, iv after 10 mins by ECG analysis. The format is toxicity, organism-based. Further details: dose 10 mg/kg, route intravenous. To be noted: in vivo.
Data set [30] concerns Rattus norvegicus. Kind of data set: Cardiotoxicity in Wistar rat assessed as PQ interval at 10 mg/kg, iv after 15 mins by ECG analysis. Further details: dose 10 mg/kg, route intravenous. The format is toxicity, organism-based. To be noted: in vivo, 0.25 h. The method in brief:
as §3

Data set [31] deals with Rattus norvegicus. Kind of data set: Cardiotoxicity in Wistar rat assessed as QT interval at 10 mg/kg, iv after 15 mins by ECG analysis. The format is toxicity, organism-based. Details: dose 10 mg/kg, route intravenous. To be noted: in vivo, 0.25 h. The method in brief: as §3
For data set [32], the system named is Rattus norvegicus. Kind of data set: Cardiotoxicity in Wistar rat assessed as hear beats per min at 10 mg/kg, iv after 10 mins by ECG analysis. Further details: dose 10 mg/kg, route intravenous. Type of data set: toxicity, organism-based. To be noted: in vivo.
Data set [33] deals with Rattus norvegicus. In words: Cardiotoxicity in Wistar rat assessed as QRS interval at 10 mg/kg, iv after 15 mins by ECG analysis. Type of data set: toxicity, organism-based. Further details: dose 10 mg/kg, route intravenous. To be noted: in vivo, 0.25 h. The method in brief: as §3
The test system of data set [34] is Rattus norvegicus. Kind of data set: Cardiotoxicity in Wistar rat assessed as hear beats per min at 10 mg/kg, iv after 15 mins by ECG analysis. Type of data set: toxicity, organism-based. Details: dose 10 mg/kg, route intravenous. To be noted: in vivo, 0.25 h. The method in brief:
as §3

As to `COc1ccccc1N1CCN(CCCOc2cccc3c(=O)c4ccccc4oc23)CC1.Cl`, the Activity with Rattus norvegicus [1] came out at 122 mmHg; in the data set on Rattus norvegicus [2], 125.5 mmHg; with Rattus norvegicus [3], 111.4 mmHg; with Rattus norvegicus [4] it was 108.2 mmHg; in the data set on Rattus norvegicus [5], 122.8 mmHg; in the data set with Rattus norvegicus [6], 107.2 mmHg. The Activity with Rattus norvegicus [7] is 97 mmHg; with Rattus norvegicus [8], 121 mmHg; in the data set on Rattus norvegicus [9], 99.2 mmHg; in the data set on Rattus norvegicus [10], 111.7 mmHg; in the data set with Rattus norvegicus [11], 110.5 mmHg; in the data set with Rattus norvegicus [12], 112 mmHg. Further, the Activity with Rattus norvegicus [13] was determined as 106.5 mmHg; in the data set with Rattus norvegicus [14] it was 129.5 mmHg; with Rattus norvegicus [15], 122 mmHg; in the data set on Rattus norvegicus [16], 129.5 mmHg; in the data set with Rattus norvegicus [17], 116 mmHg.
Regarding `Cl.Cl.Cl.O=c1c2ccc(Cl)cc2oc2c(OCC(O)CN3CCN(C/C=C/c4ccccc4)CC3)cccc12` (racemic), the Activity stood at 20.2 ms in the data set on Rattus norvegicus [18]; 20.3 ms in the data set on Rattus norvegicus [19]; 46 ms with Rattus norvegicus [20]; 74.6 ms in the data set on Rattus norvegicus [21]; 45.7 ms with Rattus norvegicus [22]; 45.2 ms in the data set with Rattus norvegicus [23]. The Activity is given as 324.3 bpm in the data set on Rattus norvegicus [24] and 73.6 ms in the data set on Rattus norvegicus [25].
`Cl.Cl.Cl.O=c1c2ccc(Cl)cc2oc2c(OCC(O)CN3CCN(Cc4ccccc4)CC3)cccc12` (racemic): the Activity in the data set with Rattus norvegicus [26] was 19.2 ms; with Rattus norvegicus [27] it was 72.8 ms; in the data set on Rattus norvegicus [28] it was 74 ms; with Rattus norvegicus [29] it was 19.6 ms; in the data set with Rattus norvegicus [30], 40.9 ms; with Rattus norvegicus [31], 78.8 ms. The figures for the Activity in the data set with Rattus norvegicus [32], with Rattus norvegicus [33] and in the data set with Rattus norvegicus [34] were 285 bpm, 20.1 ms and 268.8 bpm, respectively.
For `COc1ccccc1N1CCN(CC(O)COc2cccc3c(=O)c4ccccc4oc23)CC1.Cl` (racemic), the Activity came to 122.8 mmHg with Rattus norvegicus [1]; 115.7 mmHg with Rattus norvegicus [3]; 115.2 mmHg with Rattus norvegicus [4]; 121.8 mmHg in the data set on Rattus norvegicus [5]; 102.8 mmHg in the data set on Rattus norvegicus [6]; 109.2 mmHg with Rattus norvegicus [7]. For the same molecule, the Activity in the data set with Rattus norvegicus [8] was 120.6 mmHg; in the data set with Rattus norvegicus [9] it was 110.2 mmHg; with Rattus norvegicus [17], 116 mmHg.
